# Screens as filed in PubChem.
# WT yeast gro inh: growth inhibition of WT strain, primary screen, mitochondrial fusion inhibitor project, WT and mutant strains, chemical genetic. inhibition, % at 10 µM. 190,000 tested, 2.1% active. mitochondrial fusion phenotypic screen; in the data active means inhibition above about 58%; tested in S. cerevisiae
# PMI activator: activators of human PMI, primary screen, biochemical, fluorescence intensity, near-Km mannose 6-phosphate. Mannose-6-phosphate isomerase (Homo sapiens), P34949. purified human PMI, coupled resazurin fluorescence, 20 min; hits give high values; 1 = vehicle control, 0 substrate-free wells. activation factor at 20 µM. 190,000 tested, 0.005% active. AID 1214, 2008;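 active means activation factor of 2 or more at 20 µM, relative to plate controls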
# Target sequence (P34949 whole entry, looked up): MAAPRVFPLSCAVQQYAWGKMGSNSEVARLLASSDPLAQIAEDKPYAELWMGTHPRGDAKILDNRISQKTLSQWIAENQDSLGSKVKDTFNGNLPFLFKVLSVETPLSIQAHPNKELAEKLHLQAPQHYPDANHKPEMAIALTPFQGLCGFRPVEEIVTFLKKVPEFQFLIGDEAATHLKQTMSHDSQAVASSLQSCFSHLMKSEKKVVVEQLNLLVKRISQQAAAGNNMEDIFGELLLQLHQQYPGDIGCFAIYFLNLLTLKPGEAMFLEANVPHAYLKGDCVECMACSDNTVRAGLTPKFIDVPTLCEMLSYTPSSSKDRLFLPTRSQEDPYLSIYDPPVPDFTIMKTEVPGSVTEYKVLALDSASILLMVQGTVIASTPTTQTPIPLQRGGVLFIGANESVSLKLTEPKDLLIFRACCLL
# Diaph act CS: compounds boosting diaphorase resazurin reduction – biochemical, uHTS, resorufin fluorescence, counter-screen for diaphorase-coupled primary assays, primary screen; 190,000 tested, 0.005% active; Diaphorase/resazurin coupled assay, 16 min; hits give high values; 1 = vehicle wells, 0 = NADH-free wells; activation factor at 20 µM; AID 1229, 2008;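 active means diaphorase activity raised at least twofold by the compound at 20 µM; inactive means activation factor below 2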
#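 System – purified diaphorase enzyme from Clostridium kluyveri · Input – enzyme 0.07 U/mL final · Also added – final NADH 0.114 mM, resazurin 0.1 mM · Measured by – fluorescence of resorufin, 544 nm excitation, 590 nm emission · Timing – 16 min enzyme reaction, ambient temperature · Measure – resorufin increase flagging diaphorase activators or reducers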
# PMI act hi M6P: human PMI activators, high substrate, primary screen, biochemical, fluorescence intensity, near-saturating mannose 6-phosphate; 190,000 tested, 0.34% active; Mannose-6-phosphate isomerase (Homo sapiens), P34949; coupled PMI enzyme assay, resazurin fluorescence, 20 min; hits give high values; 1 = untreated enzyme, 0 = substrate-free blank; activation factor at 20 µM;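 active means activation factor of 2 or more at 20 µM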
#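 Material: human phosphomannose isomerase with PGI, G6PDH, diaphorase coupling enzymes. Quantity: 15 ng/mL PMI. Medium: HEPES pH 7.4 buffer with MgCl2 and Tween-20. Reagent: Near-saturating mannose-6-phosphate, 1.0 mM. Compound: 20 µM single dose. Times: enzyme reaction with compound 20 min at room temperature. Detection: resorufin fluorescence at Ex 544/Em 590 nm.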
# L major viab: Leishmania major promastigote growth inhibition, primary screen; Leishmania major promastigotes, resazurin fluorescence viability; inhibition, % at 10 µM; 200,000 tested, 9% active; in the data active means inhibition above about 50%;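 further: promastigotes grown with compound for 44 hours at 28 °C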
# Starred values were filed as active, the others as inactive; . = no result shown. Rows were chosen to be rich in hits. Some 10% of all compounds tested hit in one or more screens of this group.
SMILES,WT yeast gro inh,PMI activator,Diaph act CS,PMI act hi M6P,L major viab
COc1ccccc1C(=O)C1CCCN(C(=O)c2snnc2C)C1 (centres undefined),-5.6,1,0.9,1,-3.4
c1ccc(C2=Nc3cccnc3C(c3ccccc3)=NN2)cc1,-4.6,1,0.8,0.9,9.4
CCOC(=S)N/C(=N\S(=O)(=O)c1ccc(C)cc1)c1ccccc1,-10.0,0.8,0.9,1,-9.4
CCN1CCc2nc(NC(=O)c3ccccc3)sc2C1,80.9*,0.9,0.9,1.1,4.1
O=C(COC(=O)c1ccncc1)Nc1cc(Cl)c(Cl)cc1Cl,71.4*,0.9,0.9,1,-6.7
O=S(=O)(c1ccc(Cl)c(Cl)c1)c1snnc1-c1ccccc1,84.0*,0.9,0.8,1,99.5*
CCOC(=O)c1cc2c(=O)n3ccccc3nc2n(CCOC)c1=NC(=O)c1ccncc1,-3.4,1.3,0.9,1.4,19.6
CCCc1cc(-c2nc(-c3ccc(Cl)cc3)cs2)ccn1,78.0*,0.8,0.8,0.9,1.9
O=C(Nc1ccccc1)ON=C1CCCC1,6.5,0.9,0.9,1,5.0
COc1cc(NC(=O)c2cccs2)c(C(=O)OCC(=O)c2cc(C)n(-c3ccc(F)cc3)c2C)cc1OC,3.5,1,0.8,1,90.4*
CCOc1ccccc1N(CC(=O)Nc1cc(OC)ccc1OC)S(C)(=O)=O,-8.0,1,1,1,84.5*
CCn1c(=O)cc(OCC(=O)NCc2cccs2)c2ccccc21,4.2,1,0.9,1,0.6
CCN(Cc1ccccc1)c1ccc(/C=N/NC(=S)NC(C)C)cc1,68.9*,1.1,0.8,1.1,42.7
Cc1cc(C2=NNC(=NC3CCCCC3)SC2)c(C)n1-c1c(C)n(C)n(-c2ccccc2)c1=O,-3.8,1,0.9,0.9,42.7
O=C(Nc1ccccc1)Nc1ccc(C(=O)N2CCCC2)cc1,62.2*,1,0.9,1,-2.5
CC(=O)NC(=S)Nc1ccc(S(=O)(=O)Nc2nc(C)cc(C)n2)cc1,5.0,1.1,0.9,1,-4.2
c1ccc(-c2nc(N3CCNCC3)nc3ccccc23)cc1,12.0,0.9,1,1,100.5*
O=c1c(Cc2ccc(Cl)cc2)c(O)ccn1Cc1cccs1,-8.2,1,0.9,1,9.5
O=C(CCCSc1ccccc1)Nc1nc(-c2ccco2)c(-c2ccco2)s1,30.6,1.2,0.6,1.1,74.9*
Cc1ccc(Nc2nc(-c3c(C)nc4ccccn34)cs2)cc1,70.9*,0.8,0.7,0.4,92.7*
O=C(CCS(=O)(=O)c1ccccc1)Nc1nc(-c2cccs2)cs1,23.5,1.1,1,1,50.4*
Cc1ccc2nc(NC(=O)C3CCN(S(=O)(=O)c4cccs4)CC3)sc2c1,17.0,0.9,0.8,0.9,52.3*
CCOc1ccc(CN2CCN(Cc3cccn3-c3ncccn3)CC2CCO)cc1 (centres undefined),3.2,1,1.1,1.1,2.1
COc1cc(OC)c(OC)cc1CN1CCN(Cc2ccc(SC)cc2)CC1,4.6,0.8,1,0.9,94.5*
COCCNC(=O)C(c1ccc(F)cc1)N(C(=O)CCC(=O)Nc1nccs1)c1ccc(C)cc1 (centres undefined),-5.5,1,1,0.8,-5.1
SMILES,WT yeast gro inh,PMI activator,Diaph act CS,PMI act hi M6P,L major viab
COCCNC(=S)N/N=C(\C)c1cccc(OC)c1,-12.4,1,0.9,1,2.0
CC(=O)Nc1cccc(-c2csc(NCc3ccccc3)n2)c1,19.2,0.9,0.8,1.1,2.1
CC(C)Cn1c(N2CCN(CC(=O)Nc3ccc(Cl)cc3)CC2)nc2ccccc21,5.3,0.8,0.7,0.9,85.8*
COc1ccc(C)cc1S(=O)(=O)NC1CCCCC1C (centres undefined),2.5,0.9,0.9,1,-2.7
COc1ccc(C(C(=O)NC(C)(C)C)N(Cc2cccs2)C(=O)CCC(=O)Nc2cc(C)on2)cc1 (centres undefined),-19.0,1,0.9,0.9,97.0*
Cc1ccc(S(=O)(=O)N(CC(=O)Nc2cccc(N(C)S(C)(=O)=O)c2)c2ccc(Cl)c(Cl)c2)cc1,-6.6,0.8,0.8,0.7,67.3*
CCSc1nnc(N2C(=O)CC(c3ccsc3)C3=C2CC(C)(C)CC3=O)s1 (centres undefined),9.8,0.9,1,0.9,67.3*
Cc1nn2c(C(F)(F)F)cc(-c3ccc(Cl)cc3)nc2c1C(=O)N1CCOCC1,11.8,0.9,0.8,0.9,92.0*
Cc1cc(C)n(C(C[N+](=O)[O-])c2ccc(Cl)cc2)n1 (centres undefined),48.0,1,1,1.1,100.3*
Cc1ccc(-n2c(-c3ccncc3)n[nH]c2=S)c(C)c1,-0.8,1.1,0.9,1,-3.5
Cc1onc(-c2c(Cl)cccc2Cl)c1C(=O)N1CCN(c2ncccn2)CC1,-27.7,0.9,0.8,0.9,9.7
Cc1ccc(OCCOCCNC(C)(C)C)c([N+](=O)[O-])c1,-13.9,1.2,1,1.3,91.8*
Cc1ccc(S(=O)(=O)NCCc2ccncc2)cc1C,-0.3,1.2,1.1,1.1,-0.4
COc1ccc(NC(=O)c2ccccc2C)c(OC)c1,-1.9,0.9,0.8,0.9,-2.5
COc1ccc(/C=N/Nc2cc(C)nc(N)n2)cc1,-4.0,0.9,0.9,1,60.4*
C=CCc1cc(C=O)cc(OC)c1OCc1ccc(Cl)cc1,-1.8,0.9,0.8,0.9,19.0
CCc1ccc(NC(=O)N(Cc2cccnc2)Cc2ccco2)cc1,-6.8,0.9,0.9,0.9,90.3*
Cc1ccc(Nc2nnc(-c3ccncc3)s2)c(Br)c1,11.8,1,1,1.1,15.0
COc1ccc(/C=N/Nc2cc(OC)ncn2)cc1,4.5,0.9,0.9,0.9,0.9
N#CC(c1cccc(C(F)(F)F)c1)(c1ncc(C(F)(F)F)cc1Cl)N1CCOCC1 (centres undefined),.,0.8,0.7,0.9,96.1*
CN(C)c1ccc(/C=N/NC(=S)NCc2ccccc2)cc1,70.1*,1,0.9,1,-3.8
COc1ccc(N(CC(=O)Nc2ccccc2C(=O)NCCc2ccccc2)S(C)(=O)=O)cc1OC,-18.2,0.9,0.9,1,90.0*
